Laboratory results from ChEMBL document CHEMBL3124924, “Bifunctional ethyl 2-amino-4-methylthiazole-5-carboxylate derivatives: synthesis and in vitro biological evaluation as antimicrobial and anticancer agents” (2014).
Converted amounts (≈) assume the structure as drawn. The source made the active and inactive calls. The calls are words filed in the database; no cut-off is given here.

Experiments:
Pseudomonas aeruginosa [1] = test: Antibacterial activity against Pseudomonas aeruginosa ATCC 27853 assessed as growth inhibition after 48 hrs by two-fold serial dilution assay; format: functional; details: ATCC 27853, 48 h
Summary of the method: (§1)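 Twofold serial broth dilution run on compounds giving inhibition zones of 13 mm or more. Organisms pre-grown in suitable broth at 37 °C, 24 h for bacteria and 48 h for fungi. Dilution series 200, 100, 50, 25, 12.5, 6.25. Each 5 mL tube inoculated with 0.1 mL and incubated 37 °C for 48 h. Tubes scored for presence or absence of growth.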

CCRF-CEM = test: Cytotoxicity against human CCRF-CEM cells assessed as growth inhibition at 10 uM after 48 hrs by SRB assay; format: functional; details: read-out: GI
Summary of the method: (§2)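 NCI-60 one-dose primary screen run by the NCI Drug Evaluation Branch across the full 60-line panel. Single high-dose treatment with 48 h continuous drug exposure. Cell growth estimated by sulforhodamine B protein staining. Results given as percent growth of treated cells and expressed as percentage growth inhibition.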

Staphylococcus aureus [2] = test: Antibacterial activity against Staphylococcus aureus ATCC 6538 assessed as growth inhibition at 1 mg/mL after 24 hrs by agar-cup diffusion method; format: functional; details: ATCC 6538, 24 h, read-out: DIZ
Summary of the method: (§3)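 Agar-cup diffusion: 1 mL of 6 h broth culture seeded per 100 mL molten sterile agar at 45 °C and poured into plates. 8 mm cups cut, each filled with 0.1 mL of 1 mg/mL test solution. Incubated 37 °C for 24 h, 48 h for C. albicans. DMSO control per organism. Inhibition zone diameter in mm, mean of three measurements.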

LOX IMVI = test: Cytotoxicity against human LOXIMVI cells assessed as growth inhibition at 10 uM after 48 hrs by SRB assay; format: functional; details: read-out: GI; summary of the method: as §2
SR = test: Cytotoxicity against human SR cells assessed as growth inhibition at 10 uM after 48 hrs by SRB assay; format: functional; details: read-out: GI; summary of the method: as §2
Bacillus spizizenii [3] = test: Antibacterial activity against Bacillus subtilis ATCC 6633 assessed as growth inhibition at 1 mg/mL after 24 hrs by agar-cup diffusion method; format: functional; details: ATCC 6633, 24 h, read-out: DIZ; summary of the method: as §3
Bacillus spizizenii [4] = test: Bactericidal activity against Bacillus subtilis ATCC 6633 after 18 hrs; format: functional; details: ATCC 6633, 18 h
Summary of the method: (§4)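 Continuation of the broth-dilution MIC test. A loopful from each tube without visible growth spread on a quarter of a Mueller-Hinton agar plate and incubated 18 h. Lowest concentration giving no growth on subculture taken as the MBC.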

Bacillus spizizenii [5] = test: Antibacterial activity against Bacillus subtilis ATCC 6633 assessed as growth inhibition after 48 hrs by two-fold serial dilution assay; format: functional; details: ATCC 6633, 48 h; summary of the method: as §1
SF-268 = test: Cytotoxicity against human SF268 cells assessed as growth inhibition at 10 uM after 48 hrs by SRB assay; format: functional; details: SF-268, 48 h, read-out: GI; summary of the method: as §2
K562 = test: Cytotoxicity against human K562 cells assessed as growth inhibition at 10 uM after 48 hrs by SRB assay; format: functional; details: K562, 48 h, read-out: GI; summary of the method: as §2
HCT-116 = test: Cytotoxicity against human HCT116 cells assessed as growth inhibition at 10 uM after 48 hrs by SRB assay; format: functional; details: HCT-116, 48 h, read-out: GI; summary of the method: as §2
RPMI-8226 = test: Cytotoxicity against human RPMI8226 cells assessed as growth inhibition at 10 uM after 48 hrs by SRB assay; format: functional; details: RPMI-8226, 48 h, read-out: GI; summary of the method: as §2
Escherichia coli [6] = test: Antibacterial activity against Escherichia coli ATCC 25922 assessed as growth inhibition at 1 mg/mL after 24 hrs by agar-cup diffusion method; format: functional; details: ATCC 25922, 24 h, read-out: DIZ; summary of the method: as §3
HCC 2998 = test: Cytotoxicity against human HCC2998 cells assessed as growth inhibition at 10 uM after 48 hrs by SRB assay; format: functional; details: HCC 2998, 48 h, read-out: GI; summary of the method: as §2
MOLT-4 = test: Cytotoxicity against human MOLT4 cells assessed as growth inhibition at 10 uM after 48 hrs by SRB assay; format: functional; details: MOLT-4, 48 h, read-out: GI; summary of the method: as §2
A498 = test: Cytotoxicity against human A498 cells assessed as growth inhibition at 10 uM after 48 hrs by SRB assay; format: functional; details: A498, 48 h, read-out: GI; summary of the method: as §2
HT-29 = test: Cytotoxicity against human HT-29 cells assessed as growth inhibition at 10 uM after 48 hrs by SRB assay; format: functional; details: HT-29, 48 h, read-out: GI; summary of the method: as §2
NCI-H226 = test: Cytotoxicity against human NCI-H226 cells assessed as growth inhibition at 10 uM after 48 hrs by SRB assay; format: functional; details: NCI-H226, 48 h, read-out: GI; summary of the method: as §2
UACC-62 = test: Cytotoxicity against human UACC62 cells assessed as growth inhibition at 10 uM after 48 hrs by SRB assay; format: functional; details: UACC-62, 48 h, read-out: GI; summary of the method: as §2
Aspergillus niger = test: Antifungal activity against Aspergillus niger assessed as growth inhibition at 1 mg/mL after 24 hrs by agar-cup diffusion method; format: functional, organism-based; summary of the method: as §3
SK-MEL-2 = test: Cytotoxicity against human SK-MEL-2 cells assessed as growth inhibition at 10 uM after 48 hrs by SRB assay; format: functional; details: SK-MEL-2, 48 h, read-out: GI; summary of the method: as §2
SNB-75 = test: Cytotoxicity against human SNB75 cells assessed as growth inhibition at 10 uM after 48 hrs by SRB assay; format: functional; details: SNB-75, 48 h, read-out: GI; summary of the method: as §2
Escherichia coli [7] = test: Antibacterial activity against Escherichia coli ATCC 25922 assessed as growth inhibition after 48 hrs by two-fold serial dilution assay; format: functional; details: ATCC 25922, 48 h; summary of the method: as §1
MDA-MB-468 = test: Cytotoxicity against human MDA-MB-468 cells assessed as growth inhibition at 10 uM after 48 hrs by SRB assay; format: functional; details: MDA-MB-468, 48 h, read-out: GI; summary of the method: as §2
[8] = Cytotoxicity against human UO31 cells assessed as growth inhibition at 10 uM after 48 hrs by SRB assay; format: functional; details: UO-31, 48 h, read-out: GI; summary of the method: as §2
IGROV-1 = test: Cytotoxicity against human IGROV1 cells assessed as growth inhibition at 10 uM after 48 hrs by SRB assay; format: functional; details: IGROV-1, 48 h, read-out: GI; summary of the method: as §2
[9] = Cytotoxicity against human Hs578T cells assessed as growth inhibition at 10 uM after 48 hrs by SRB assay; format: functional; details: Hs-578T, read-out: GI; summary of the method: as §2
Staphylococcus aureus [10] = test: Antibacterial activity against Staphylococcus aureus ATCC 6538 assessed as growth inhibition after 48 hrs by two-fold serial dilution assay; format: functional; details: ATCC 6538, 48 h; summary of the method: as §1
Pseudomonas aeruginosa [11] = test: Bactericidal activity against Pseudomonas aeruginosa ATCC 27853 after 18 hrs; format: functional; details: ATCC 27853, 18 h; summary of the method: as §4
HCT-15 = test: Cytotoxicity against human HCT15 cells assessed as growth inhibition at 10 uM after 48 hrs by SRB assay; format: functional; details: HCT-15, 48 h, read-out: GI; summary of the method: as §2
Candida albicans = test: Antifungal activity against Candida albicans ATCC 10231 assessed as growth inhibition at 1 mg/mL after 48 hrs by agar-cup diffusion method; format: functional; details: ATCC 10231, 48 h, read-out: DIZ; summary of the method: as §3
Escherichia coli [12] = test: Bactericidal activity against Escherichia coli ATCC 25922 after 18 hrs; format: functional; details: ATCC 25922, 18 h; summary of the method: as §4

Row | Compound | MIC (Pseudomonas aeruginosa [1]) | inhibition of growth at 10 µM (CCRF-CEM) | zone of inhibition at 1000 µg/mL (Staphylococcus aureus [2]) | inhibition of growth at 10 µM (LOX IMVI) | inhibition of growth at 10 µM (SR) | zone of inhibition at 1000 µg/mL (Bacillus spizizenii [3]) | MBC (Bacillus spizizenii [4]) | MIC (Bacillus spizizenii [5]) | inhibition of growth at 10 µM (SF-268) | inhibition of growth at 10 µM (K562) | inhibition of growth at 10 µM (HCT-116) | inhibition of growth at 10 µM (RPMI-8226) | zone of inhibition at 1000 µg/mL (Escherichia coli [6]) | inhibition of growth at 10 µM (HCC 2998) | inhibition of growth at 10 µM (MOLT-4) | inhibition of growth at 10 µM (A498) | inhibition of growth at 10 µM (HT-29) | inhibition of growth at 10 µM (NCI-H226) | inhibition of growth at 10 µM (UACC-62) | growth inhibition (GI) (Aspergillus niger) | further results
1 | CCOC(=O)c1sc(NS(=O)(=O)c2ccccc2)nc1C | 100 µg/mL (≈ 306 µM) | < 10% | > 13 mm | < 10% | < 10% | > 13 mm | 100 µg/mL (≈ 306 µM) | 100 µg/mL (≈ 306 µM) | < 10% | < 10% | 43.1% | < 10% | > 13 mm | 72.5% | 24.4% | 11.6% | < 10% | < 10% | < 10% | inactive | inhibition of growth at 10 µM (SK-MEL-2): 97.5%; inhibition of growth at 10 µM (SNB-75): 3.91%; MIC (Escherichia coli [7]): 50 µg/mL (≈ 153 µM); inhibition of growth at 10 µM (MDA-MB-468): < 10%; inhibition of growth at 10 µM [8]: 13%; inhibition of growth at 10 µM (IGROV-1): 93.1%; inhibition of growth at 10 µM [9]: < 10%; MIC (Staphylococcus aureus [10]): 25 µg/mL (≈ 76.6 µM); MBC (Pseudomonas aeruginosa [11]): 200 µg/mL (≈ 613 µM); inhibition of growth at 10 µM (HCT-15): < 10%; zone of inhibition at 1000 µg/mL (Candida albicans): > 13 mm; MBC (Escherichia coli [12]): 50 µg/mL (≈ 153 µM)
2 | CCOC(=O)c1sc(NC(=O)c2cc(OC)c(OC)c(OC)c2)nc1C | 50 µg/mL (≈ 131 µM) | 11.7% | > 13 mm | 3.7% | 21% | > 13 mm | 50 µg/mL (≈ 131 µM) | 25 µg/mL (≈ 65.7 µM) | 3.75% | 49% | 4.01% | 17% | > 13 mm | 42.7% | 12.4% | 11.4% | < 10% | 12% | 11.5% | inactive | inhibition of growth at 10 µM (SK-MEL-2): 69.1%; inhibition of growth at 10 µM (SNB-75): 2.51%; MIC (Escherichia coli [7]): 12.5 µg/mL (≈ 32.9 µM); inhibition of growth at 10 µM (MDA-MB-468): 8.82%; inhibition of growth at 10 µM [8]: 24.3%; inhibition of growth at 10 µM (IGROV-1): < 10%; inhibition of growth at 10 µM [9]: 11.2%; MIC (Staphylococcus aureus [10]): 6.25 µg/mL (≈ 16.4 µM); MBC (Pseudomonas aeruginosa [11]): 100 µg/mL (≈ 263 µM); inhibition of growth at 10 µM (HCT-15): 5.3%; zone of inhibition at 1000 µg/mL (Candida albicans): > 13 mm; MBC (Escherichia coli [12]): 12.5 µg/mL (≈ 32.9 µM)
3 | Cc1nc(NC(=O)Nc2ccccc2)sc1C(=O)NN | 50 µg/mL (≈ 172 µM) | < 10% | > 13 mm | 10.1% | 25.8% | > 13 mm | 25 µg/mL (≈ 85.8 µM) | 25 µg/mL (≈ 85.8 µM) | < 10% | < 10% | 10.5% | < 10% | > 13 mm | 6.85% | < 10% | 3.17% | < 10% | 2.53% | 11.9% | inactive | inhibition of growth at 10 µM (SK-MEL-2): 37.8%; inhibition of growth at 10 µM (SNB-75): < 10%; MIC (Escherichia coli [7]): 12.5 µg/mL (≈ 42.9 µM); inhibition of growth at 10 µM (MDA-MB-468): < 10%; inhibition of growth at 10 µM [8]: 28%; inhibition of growth at 10 µM (IGROV-1): < 10%; inhibition of growth at 10 µM [9]: 2.83%; MIC (Staphylococcus aureus [10]): 12.5 µg/mL (≈ 42.9 µM); MBC (Pseudomonas aeruginosa [11]): 100 µg/mL (≈ 343 µM); inhibition of growth at 10 µM (HCT-15): 9.63%; zone of inhibition at 1000 µg/mL (Candida albicans): > 13 mm; MBC (Escherichia coli [12]): 12.5 µg/mL (≈ 42.9 µM)
